The values below come from PubChem BioAssay.

Active and inactive are the calls of the source.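 How the source made its calls, unless noted: active means GFP response above 150% of the DMSO level; inconclusive means fewer than 70 events counted for a yeast strain; inactive means the rest.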

Test [1] can be described thus: RPL19A-GFP modulators, yeast TOR pathway, confirmation, cell-based, S. cerevisiae, flow cytometry, cherry picks, mother/daughter gates (AID 2270;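 active means GFP response below 50% of the DMSO control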). The following applies: S. cerevisiae RPL19A-GFP strain, 3 h, at 10 µM, stronger effect = lower value, 100 = same GFP as DMSO wells. For orientation: Flow cytometry measures light scatter and fluorescence of single cells or particles in a stream.

A short description of test [2]: LAP4-GFP expression modulators in yeast, confirmation, cell-based, cherry picks, flow cytometry, mother/daughter gates (AID 2271;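 active means GFP response above 150% of the DMSO control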;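 further: ratio of sample to DMSO plate mean so 100% equals DMSO level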). The following applies: S. cerevisiae LAP4-GFP strain, 3 h, at 10 µM, stronger effect = higher value, 100 means same as DMSO control. The method in brief: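 Material: Alexa 633-stained baker's yeast GFP-fusion strain; Compound dosing: single test-compound dose, 10 µM final; Incubation: 30 °C, 3 h compound incubation, rotating; Detection: HT flow cytometry, GFP fluorescence channel; Control set: positive rapamycin (400 ng/mL), negative DMSO.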

Test [3] is described as follows: modulators of MEP2-GFP levels in yeast, confirmation, S. cerevisiae, flow cytometry GFP, cherry picks (AID 2272;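 active means GFP response above 150% of the DMSO control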;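 further: ratio of well signal to plate DMSO mean so 100% equals DMSO level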). The following applies: S. cerevisiae MEP2-GFP strain, 3 h, at 10 µM, stronger effect = higher value.
Test [4] can be described thus: AGP1-GFP expression modulators, hit retest, confirmation, cell-based, flow cytometry, S. cerevisiae, cherry picks (AID 2273).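 Further: median GFP channel fluorescence over the whole cell population gate.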 The settings on record: S. cerevisiae AGP1-GFP strain, 3 h, at 10 µM.
Test [5] in a line: modulators of CIT2-GFP expression in yeast, confirmation, S. cerevisiae, GFP fusion, cherry picks, mother/daughter gates (AID 2274). The settings on record: S. cerevisiae CIT2-GFP strain, flow cytometry, 3 h, at 10 µM, stronger effect = higher value.
Where [6] appears, read: measured here: daughter cell gate.
[7] abbreviates: measured here: mother cell gate.
[8] abbreviates: measured here: daughter cell gate response.
Setting [9] is: measured here: mother cell gate response.

In the case of `O=C(COc1ccccc1)N1CCN(c2ncnc3c2cnn3-c2ccccc2)CC1`, the GFP response vs DMSO in test [1] is 98.7% (inactive); in test [1] (setting [6]), 98.4%; in test [1] (setting [7]), 98.6%; in test [3], 101% (inactive). Besides, the GFP response relative to DMSO in test [2] is 104% (inactive); in test [2] (setting [8]) it was 102%; in test [2] (setting [9]), 105%. Moreover, the GFP response, % of DMSO is 97.3% (inactive) in test [4], 98.6% (inactive) in test [5], 103% in test [5] (setting [6]) and 98.2% in test [5] (setting [7]).
On to `Cc1ccc(N2C(=O)C3C4C=CC(CNC(=S)Nc5ccc(F)cc5)(O4)C3C2=O)cc1` (stereo not drawn), for which the GFP response vs DMSO in test [1] was 98.4% (inactive); in test [1] (setting [6]), 99.9%; in test [1] (setting [7]), 97.5%; in test [3], 108% (inactive). Also, the GFP response relative to DMSO is 102% (inactive) in test [2], 103% in test [2] (setting [8]) and 103% in test [2] (setting [9]). The GFP response, % of DMSO in test [4] is 105% (inactive); in test [5] it was 110% (inactive); in test [5] (setting [6]), 110%; in test [5] (setting [7]), 110%.
With `O=C(CSc1cccc[n+]1[O-])c1cc2ccccc2o1`, the GFP response vs DMSO in test [1] is 104% (inactive); in test [1] (setting [6]) it was 107%; in test [1] (setting [7]), 103%; in test [3], 109% (inactive). The figures for the GFP response relative to DMSO in test [2], in test [2] (setting [8]) and in test [2] (setting [9]) were 138% (inactive), 126% and 137%, respectively. For the same compound, the GFP response, % of DMSO is 97.2% (inactive) in test [4], 107% (inactive) in test [5], 111% in test [5] (setting [6]) and 104% in test [5] (setting [7]).
In the case of `O=C(c1c(F)cccc1F)N1CCN(c2ccccc2F)CC1`, the GFP response vs DMSO was 99.4% (inactive) in test [1], 99.1% in test [1] (setting [6]), 98.4% in test [1] (setting [7]) and 100% (inactive) in test [3]. Further, the GFP response relative to DMSO is 103% (inactive) in test [2], 102% in test [2] (setting [8]) and 103% in test [2] (setting [9]). In addition, the GFP response, % of DMSO is 92.1% (inactive) in test [4], 107% (inactive) in test [5], 106% in test [5] (setting [6]) and 106% in test [5] (setting [7]).
Regarding `C=CCn1c(=N)c(C#N)cc2c(=O)n3ccccc3nc21`, the GFP response vs DMSO in test [1] is 98% (inactive); in test [1] (setting [6]) it was 95.4%; in test [1] (setting [7]) it was 93%; in test [3], 105% (inactive). The GFP response relative to DMSO in test [2] is 99.2% (inactive); in test [2] (setting [8]), 99.2%; in test [2] (setting [9]) it was 98.3%. Further, the GFP response, % of DMSO in test [4] was 100% (inactive); in test [5] it was 101% (inactive); in test [5] (setting [6]), 97.2%; in test [5] (setting [7]), 87.8%.
`CSc1ccc(/C=N/NC(=O)c2ccc(O)cc2)cc1`: the GFP response vs DMSO in test [1] was 97.8% (inactive); in test [1] (setting [6]), 98.1%; in test [1] (setting [7]), 98.5%; in test [3], 103% (inactive). In addition, the GFP response relative to DMSO in test [2] was 97% (inactive); in test [2] (setting [8]), 97.5%; in test [2] (setting [9]), 96.2%. Moreover, the GFP response, % of DMSO was 103% (inactive) in test [4], 103% (inactive) in test [5], 103% in test [5] (setting [6]) and 103% in test [5] (setting [7]).
Regarding `O=[N+]([O-])c1cc(Cl)ccc1Sc1ccccn1`, the GFP response vs DMSO in test [1] is 104% (inactive); in test [1] (setting [6]), 102%; in test [1] (setting [7]) it was 103%; in test [3] it was 112% (inactive). Further, the GFP response relative to DMSO is 98.2% (inactive) in test [2], 95.9% in test [2] (setting [8]) and 98.4% in test [2] (setting [9]). Besides, the GFP response, % of DMSO is 99% (inactive) in test [4], 95.9% (inactive) in test [5], 95.6% in test [5] (setting [6]) and 93.2% in test [5] (setting [7]).
For `CCOC(=O)C1(CCCc2ccccc2)CCN(C(=O)c2cc(C)nn2CC)CC1`, the GFP response vs DMSO in test [1] was 99.3% (inactive); in test [1] (setting [6]), 99.8%; in test [1] (setting [7]) it was 99.8%; in test [3], 97.5% (inactive). For the same compound, the values for the GFP response relative to DMSO in test [2], in test [2] (setting [8]) and in test [2] (setting [9]) were 98.8% (inactive), 102% and 98.5%, respectively. Further, the GFP response, % of DMSO in test [4] was 99.3% (inactive); in test [5], 102% (inactive); in test [5] (setting [6]) it was 104%; in test [5] (setting [7]), 101%.
